We go through 13 molecules from article PMC9303924 (Proceedings of the National Academy of Sciences of the …, 2022).

“Also recorded” adds a separate entry of the source. Where two headings read alike, the source gives them in different places.

In experiment [1] the test system is McpA-LBD. The conditions noted are these: cited from earlier work.
Experiment [2] has as its system McpA/TlpA receptor chimeras in SQR9Δ8mcp. In words: Chemotaxis of McpA receptor chimera strains compared. Conditions: strains with chimeras McpA_distal (M1) and McpA_proximal (M2). In kind it is cell-based, Bacillus velezensis SQR9. The gist of the method:
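Chimeric receptors (McpA or TlpA LBD modules swapped) integrated at amyE of SQR9Δ8mcp; strains grown at 30 °C in low-salt LB. Microfluidic SlipChip run with 13 parallel units as duplicates: channels BSA-coated (10 mg/mL, 5 min); compound, cells and buffer in top, middle and bottom wells; 30 min in the dark. Cells counted by fluorescence microscopy; I30 = Ne/(Ne+Nc); attraction when above 0.6.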

Experiment [3] has as its target T1, McpA-LBD (A36-L277) (Bacillus velezensis, UniProt A7Z835).
T1 sequence (A7Z835 36-277): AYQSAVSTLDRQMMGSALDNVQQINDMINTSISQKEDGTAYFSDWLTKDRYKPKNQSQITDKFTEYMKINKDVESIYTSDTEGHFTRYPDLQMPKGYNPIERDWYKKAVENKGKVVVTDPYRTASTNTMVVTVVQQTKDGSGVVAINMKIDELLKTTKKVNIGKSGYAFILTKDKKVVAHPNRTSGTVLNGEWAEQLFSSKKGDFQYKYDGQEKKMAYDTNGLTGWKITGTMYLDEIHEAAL
The experiment can be described thus: Surface plasmon resonance. In kind it is binding, Bacillus velezensis SQR9. Conditions: SPR, compounds at 200 μM and 2 mM.

Experiment [4] addresses T1, McpA-LBD (A36-L277). The experiment can be described thus: Biolayer interferometry. The experiment is classed as binding, Bacillus velezensis SQR9. A general note: In BLI a coated tip is dipped into the sample, and binding shifts an interference pattern.
In experiment [5] the test system is McpA-LBD. Conditions: cited from earlier work. The source holds these as a separate data set.

On to `N[C@@H](CC(=O)O)C(=O)O` [Aspartic acid], for which, in the experiment with McpA-LBD [1], the “direct binding to McpA-LBD” value is “direct binding”. For the same molecule, in experiment [2], the “McpA-LBD module on which chemotaxis relies” value (from here on “McpA-LBD module”) is “sensed by the membrane-proximal module”.

With `O=C(O)CC(O)(CC(=O)O)C(=O)O` [Citric acid], in the experiment on McpA-LBD [1], the “direct binding to McpA-LBD” value is reported as “direct binding”. Further, in experiment [2], the “McpA-LBD module” value is given as “sensed by the membrane-proximal module”.

Regarding `C[C@H](O)[C@@H](O)[C@@H](O)[C@H](O)C=O` [Fucose], the “binding to McpA-LBD” value at McpA-LBD (A36-L277) [3] was “binding for all ligands, except for serine and fucose”. Besides, the “interaction with McpA-LBD observed” value on McpA-LBD (A36-L277) [4] (BLI) is “interaction; also recorded: directly bound”.

Regarding `O=C[C@H](O)[C@@H](O)[C@@H](O)[C@H](O)CO` [Galactose], the “direct binding to McpA-LBD” value with McpA-LBD [5] was “no direct binding”.

As to `N[C@@H](CCC(=O)O)C(=O)O` [Glutamic acid], the “McpA-LBD module” value in experiment [2] was “sensed by the membrane-proximal module”.

As for `O=C(O)CC(O)C(=O)O` (stereo not shown) [Malic acid], the “McpA-LBD module” value in experiment [2] is listed as “sensed by the membrane-proximal module”.

For the molecule `OC[C@H]1OC(O)[C@@H](O)[C@@H](O)[C@@H]1O` (stereo partly shown) [Mannose], the “interaction with McpA-LBD observed” value on McpA-LBD (A36-L277) [4] (BLI) is “interaction”.

As to `O=C(O)C(=O)O` [Oxalic acid], in experiment [2], the “McpA-LBD module” value is given as “sensed by the membrane-proximal module”.

In general, Kd refers to the constant that tells how readily two partners part at equilibrium. Read a low Kd as a tighter complex. Molecule `OC[C@@H](O)[C@@H](O)[C@@H](O)CO` [Ribitol] yielded a Kd at McpA-LBD (A36-L277) [4] of 4.36 µM. For the same molecule, on McpA-LBD (A36-L277) [4] (BLI), the “interaction with McpA-LBD observed” value is “interaction; also recorded: directly bound”.

In the case of `O=C[C@H](O)[C@H](O)[C@H](O)CO` [Ribose], on McpA-LBD (A36-L277) [4] (BLI), the “interaction with McpA-LBD observed” value was “interaction; also recorded: directly bound”. At McpA-LBD (A36-L277) [4] (BLI, McpA-LBD (A36-L277), 25 °C, 1:1 binding model), this molecule returned a Kd of 1.94 µM.

Turning to `N[C@@H](CO)C(=O)O` [Serine], the “binding to McpA-LBD” value at McpA-LBD (A36-L277) [3] was “binding for all ligands, except for serine and fucose”.

Consider `O=C(O)CCC(=O)O` [Succinic acid], for which, in experiment [2], the “McpA-LBD module” value is reported as “sensed by the membrane-proximal module”.

Turning to `N[C@@H](Cc1ccc(O)cc1)C(=O)O` [Tyrosine], on McpA-LBD (A36-L277) [4] (BLI), the “interaction with McpA-LBD observed” value is given as “interaction”. In addition, in experiment [2], the “McpA-LBD module” value is on record as “sensed by the membrane-proximal module”.
